Common to all, as to assay type: functional, cell-based
Experiment [1] has as its system HL-60. Briefly: Cytotoxicity against human HL60 cells at 100 uM after 72 hrs by MTT assay.
Experiment [2] concerns A549. Briefly: Cytotoxicity against human A549 cells at 100 uM after 24 hrs by SRB assay.
In experiment [3] the test system is A549. In words: Cytotoxicity against human A549 cells after 24 hrs by SRB assay. Conditions: A549, 24 h. Put shortly:
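A-549 cells plated at 2 × 10^5 cells/mL, then compounds added in MeOH (2 µL per well) at several concentrations for 24 h. Cells fixed with 12% trichloroacetic acid, stained with 0.4% SRB, absorbance read at 515 nm. IC50 taken from the linear portion of log dose–response curves.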

Experiment [4] has as its system HL-60. Briefly: Cytotoxicity against human HL60 cells after 72 hrs by MTT assay. Conditions: HL-60, 72 h. Put shortly:
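HL60 grown in RPMI-1640 with 10% FBS at 37 °C, 5% CO2. Seeded at 5 × 10^4 cells/mL, allowed 24 h, then given compounds in MeOH (2 µL per well) at several concentrations for 72 h. MTT (5 mg/mL stock) added for 4 h, formazan dissolved in DMSO, absorbance read at 540 nm. IC50 taken from the linear portion of log dose–response curves.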

This is an account of results in ChEMBL document CHEMBL1154129, “Cytotoxic polyketides from a marine-derived fungus Aspergillus glaucus” (J Nat Prod, 2008).

SMILES strings stand for the structures. The source made the active and inactive calls. The rule behind the calls is not given here.

Turning to `COc1cc(O[C@H]2O[C@H](CO)[C@@H](O)[C@H]2O)cc2cccc(O)c12`, the result with HL-60 [1] and in the experiment on A549 [2] was inactive.

Consider `COc1cc(O)cc2cc3c(c(O)c12)C(=O)C[C@@H](C)[C@@H]3O`, for which the outcome in the experiment on HL-60 [1] and in the experiment with A549 [2] was inactive.

Turning to `COc1cc(O)c2c(c1)[C@@H]([C@H]1c3cc(C)cc(O)c3C(=O)c3c(O)cc(O)cc31)c1cc(C)cc(O)c1C2=O` (relative stereo), the figures for the IC50 in the experiment with A549 [3] and in the experiment on HL-60 [4] were 9.2 µM and 7.8 µM, respectively.

Regarding `COc1cc(O[C@H]2O[C@H](CO)[C@@H](O)[C@H]2O)cc2cc(C)cc(O)c12`, the result in the experiment on HL-60 [1] and in the experiment on A549 [2] was inactive.

Regarding `COc1cc(O[C@H]2O[C@H](CO)[C@@H](O)[C@H]2O)cc2cc(C)c(C(C)=O)c(O)c12`, the outcome with HL-60 [1] and in the experiment on A549 [2] was inactive.

Turning to `COc1cc(O)c2c(c1)[C@H]([C@H]1c3cc(C)cc(O)c3C(=O)c3c(O)cc(O)cc31)c1cc(C)cc(O)c1C2=O` (relative stereo), the IC50 came out at 14.2 µM in the experiment with A549 [3] and 44 µM with HL-60 [4].

Consider `COc1cc(O)cc2c1C(=O)c1c(cc(C)c(C(=O)OC[C@H](O)CO)c1O)C2=O`, for which the result in the experiment on HL-60 [1] and in the experiment with A549 [2] was inactive.

Consider `COc1cc(O)cc2c1C(=O)c1c(O)cc(C)c3oc(=O)c(C(=O)c4c(C)cc(O)cc4O)c-2c13` [ASPERGIOLIDE B], for which the IC50 is 0.24 µM with A549 [3] and 0.51 µM in the experiment on HL-60 [4].
